Series [1] is described as follows: Inhibition of PDE4 in PBMC (unknown origin) assessed as reduction in LPS-induced TNFalpha production incubated for 24 hrs by ELISA. To be noted: Homo sapiens. (ELISA stands for enzyme-linked immunosorbent assay.)
Series [2] in a line: Inhibition of PDE4 in human whole blood assessed as reduction in LPS-induced TNFalpha production incubated for 24 hrs by ELISA. The series is classed as tissue-based. The method in brief:
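Human whole blood was preincubated with LPS (final 1 μg/mL) for 10 min at 37 °C with rocking. 200 μL was added to wells holding increasing inhibitor concentrations in 100% DMSO. Plates were incubated 24 h at 37 °C under agitation, then placed on ice, diluted with PBS and centrifuged at 800g, 4 °C, for 15 min before TNF-α measurement.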

Series [3] concerns Rattus norvegicus. Put plainly: Anti-inflammatory activity in Sprague-Dawley rat assessed as inhibition of LPS-induced neutrophilia at 10 ug/kg, it administered as dry powder with lactose carrier through Penn-Century insufflator dosed 18 hrs before LPS challenge and measured 22 hrs post dose. Format: functional. In a few lines:
(§1)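 Compounds were micronized, comixed with lactose, and 5 mg of the mixture was insufflated intratracheally into isoflurane-anesthetized fasted male Sprague-Dawley rats (230–280 g). LPS aerosol (30 mL of a 1:100 PBS dilution of 100 mg/10 mL stock) was nebulized for 40 min at 1 or 18 h post-dose. BAL was taken 4 h later and neutrophils counted by flow cytometry. Controls: lactose alone, lactose+LPS, fluticasone (10% in lactose).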

Series [4] deals with Rattus norvegicus. Put plainly: Anti-inflammatory activity in Sprague-Dawley rat assessed as inhibition of LPS-induced neutrophilia at 10 to 1000 ug/kg, it administered as suspension with Penn-Century micro-sprayer aerosolizer dosed 1 hrs before LPS challenge and measured 5 hrs post dose. Format: functional. Conditions: inhaled or nasal. The method in brief:
(§2)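 Suspensions in PBS/0.2% Tween 80 were homogenized, with lower doses made by 1:10 dilutions. 0.2 mL was given intratracheally by MicroSprayer to isoflurane-anesthetized fasted male Sprague-Dawley rats (230–280 g). At 1 or 18 h, rats received nebulized LPS (30 mL of a 1:100 PBS dilution of 100 mg/10 mL stock) over 40 min. Four hours later, BAL neutrophils were counted by flow cytometry.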

For series [5], the system named is Rattus norvegicus. Description: Anti-inflammatory activity in Sprague-Dawley rat assessed as inhibition of LPS-induced neutrophilia at 100 ug/kg, it administered as suspension with Penn-Century micro-sprayer aerosolizer dosed 18 hrs before LPS challenge and measured 22 hrs post dose. Format: functional. To be noted: inhaled or nasal. The method in brief:
as §2

The test system of series [6] is Rattus norvegicus. Description: Anti-inflammatory activity in Sprague-Dawley rat assessed as inhibition of LPS-induced neutrophilia at 300 ug/kg, it administered as suspension with Penn-Century micro-sprayer aerosolizer dosed 18 hrs before LPS challenge and measured 22 hrs post dose. The series is classed as functional. To be noted: inhaled or nasal. In a few lines: as §2

Series [7] concerns Rattus norvegicus. Description: Anti-inflammatory activity in Sprague-Dawley rat assessed as inhibition of LPS-induced neutrophilia at 10 ug/kg, it administered as dry powder with lactose carrier through Penn-Century insufflator dosed 1 hrs before LPS challenge and measured 5 hrs post dose. Format: functional. In a few lines: as §1
In series [8] the test system is Rattus norvegicus. Description: Anti-inflammatory activity in Sprague-Dawley rat assessed as inhibition of LPS-induced neutrophilia at 100 ug/kg, it administered as dry powder with lactose carrier through Penn-Century insufflator dosed 1 hrs before LPS challenge and measured 5 hrs post dose. Format: functional. The method in brief: as §1
Series [9] deals with Rattus norvegicus. Put plainly: Anti-inflammatory activity in Sprague-Dawley rat assessed as inhibition of LPS-induced neutrophilia at 100 ug/kg, it administered as dry powder with lactose carrier through Penn-Century insufflator dosed 18 hrs before LPS challenge and measured 22 hrs post dose. The series is classed as functional. The method in brief:
as §1

The next series deals with T1, Adenosine receptor A1 (Homo sapiens, UniProt P30542).
T1 sequence (P30542 whole entry): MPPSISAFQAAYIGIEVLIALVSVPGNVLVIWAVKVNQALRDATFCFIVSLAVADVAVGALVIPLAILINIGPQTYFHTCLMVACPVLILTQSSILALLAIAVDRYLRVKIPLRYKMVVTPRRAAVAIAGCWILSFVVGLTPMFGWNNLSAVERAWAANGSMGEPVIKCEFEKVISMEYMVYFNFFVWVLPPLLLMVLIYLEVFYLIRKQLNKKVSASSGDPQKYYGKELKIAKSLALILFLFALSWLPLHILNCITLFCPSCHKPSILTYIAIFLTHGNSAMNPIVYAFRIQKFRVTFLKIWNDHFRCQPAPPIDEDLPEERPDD
Put plainly: Antagonist activity at adenosine A1 receptor (unknown origin).

In the next series the target is Adenosine receptor A2a (Homo sapiens, UniProt P29274). Put plainly: Antagonist activity at adenosine A2a receptor (unknown origin).
Adenosine receptor A2a, sequence (P29274 whole entry): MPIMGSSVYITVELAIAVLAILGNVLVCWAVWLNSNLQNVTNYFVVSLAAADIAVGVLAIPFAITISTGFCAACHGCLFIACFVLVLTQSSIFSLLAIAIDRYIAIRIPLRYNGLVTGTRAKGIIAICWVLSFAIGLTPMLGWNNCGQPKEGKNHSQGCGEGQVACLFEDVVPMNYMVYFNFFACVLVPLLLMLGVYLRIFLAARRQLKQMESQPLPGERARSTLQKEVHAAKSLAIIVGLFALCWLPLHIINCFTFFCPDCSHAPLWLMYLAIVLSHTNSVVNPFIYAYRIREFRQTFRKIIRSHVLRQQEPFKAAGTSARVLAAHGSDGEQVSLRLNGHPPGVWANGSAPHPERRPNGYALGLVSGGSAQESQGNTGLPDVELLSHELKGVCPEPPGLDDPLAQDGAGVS
In the next series the target is T2, Adenosine receptor A2b (Homo sapiens, UniProt P29275).
T2 sequence (P29275 whole entry): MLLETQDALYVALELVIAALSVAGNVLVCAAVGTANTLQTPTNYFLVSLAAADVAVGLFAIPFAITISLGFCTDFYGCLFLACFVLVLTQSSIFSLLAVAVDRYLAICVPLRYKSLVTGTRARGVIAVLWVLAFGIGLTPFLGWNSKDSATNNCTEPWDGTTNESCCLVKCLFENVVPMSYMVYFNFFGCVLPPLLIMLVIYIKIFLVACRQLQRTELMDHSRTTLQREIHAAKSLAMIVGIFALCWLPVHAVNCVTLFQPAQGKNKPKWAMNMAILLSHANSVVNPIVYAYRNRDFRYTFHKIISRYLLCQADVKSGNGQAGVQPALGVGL
Description: Antagonist activity at adenosine A2b receptor (unknown origin).

The test system of series [10] is Rattus norvegicus. Put plainly: Anti-inflammatory activity in Sprague-Dawley rat assessed as inhibition of LPS-induced neutrophilia at 100 ug/kg, it administered as suspension with Penn-Century micro-sprayer aerosolizer dosed 1 hrs before LPS challenge and measured 5 hrs post dose. The series is classed as functional. Conditions: inhaled or nasal. In a few lines:
as §2

The test system of series [11] is Rattus norvegicus. Put plainly: Anti-inflammatory activity in Sprague-Dawley rat assessed as inhibition of LPS-induced neutrophilia at 10 ug/kg, it administered as suspension with Penn-Century micro-sprayer aerosolizer dosed 1 hrs before LPS challenge and measured 5 hrs post dose. The series is classed as functional. To be noted: inhaled or nasal. The method in brief:
as §2

Series [12] relates to Rattus norvegicus. Put plainly: Anti-inflammatory activity in Sprague-Dawley rat assessed as inhibition of LPS-induced neutrophilia at 30 ug/kg, it administered as suspension with Penn-Century micro-sprayer aerosolizer dosed 18 hrs before LPS challenge and measured 22 hrs post dose. The series is classed as functional. To be noted: inhaled or nasal. In a few lines: as §2

The nature of series [13]: Pro-inflammatory activity in Sprague-Dawley rat assessed as induction of neutrophilia at 1000 ug/kg, it administered as dry powder with lactose carrier through Penn-Century insufflator. Conditions: in vivo, inhaled_or_intranasal, 1 mg/kg.
In series [14] the test system is Rattus norvegicus. Put plainly: Anti-inflammatory activity in Sprague-Dawley rat assessed as inhibition of LPS-induced neutrophilia at 1000 ug/kg, it administered as suspension with Penn-Century micro-sprayer aerosolizer dosed 18 hrs before LPS challenge and measured 22 hrs post dose. Format: functional. To be noted: inhaled or nasal. In a few lines: as §2
In series [15] the test system is Rattus norvegicus. Description: Anti-inflammatory activity in Sprague-Dawley rat assessed as inhibition of LPS-induced neutrophilia at 1000 ug/kg, it administered as dry powder with lactose carrier through Penn-Century insufflator dosed 1 hrs before LPS challenge and measured 5 hrs post dose. The series is classed as functional. The method in brief:
as §1

The subject of series [16] is Rattus norvegicus. Description: Toxicity in Sprague-Dawley rat model of LPS-induced neutrophilia assessed as induction of irritation in lungs at 1000 ug/kg, it administered as dry powder with lactose carrier through Penn-Century insufflator dosed 18 hrs before LPS challenge and measured 22 hrs post dose. The series is classed as organism-based. To be noted: in vivo, inhaled_or_intranasal, 1 mg/kg.

In series [17] the target is 3',5'-cyclic-AMP phosphodiesterase 4B (Homo sapiens, UniProt Q07343). Description: Inhibition of human recombinant PDE4B1 assessed as reduction in [3H]cAMP hydrolysis to [3H]AMP incubated for 60 mins by PDE-SPA assay.
3',5'-cyclic-AMP phosphodiesterase 4B, sequence (Q07343 whole entry): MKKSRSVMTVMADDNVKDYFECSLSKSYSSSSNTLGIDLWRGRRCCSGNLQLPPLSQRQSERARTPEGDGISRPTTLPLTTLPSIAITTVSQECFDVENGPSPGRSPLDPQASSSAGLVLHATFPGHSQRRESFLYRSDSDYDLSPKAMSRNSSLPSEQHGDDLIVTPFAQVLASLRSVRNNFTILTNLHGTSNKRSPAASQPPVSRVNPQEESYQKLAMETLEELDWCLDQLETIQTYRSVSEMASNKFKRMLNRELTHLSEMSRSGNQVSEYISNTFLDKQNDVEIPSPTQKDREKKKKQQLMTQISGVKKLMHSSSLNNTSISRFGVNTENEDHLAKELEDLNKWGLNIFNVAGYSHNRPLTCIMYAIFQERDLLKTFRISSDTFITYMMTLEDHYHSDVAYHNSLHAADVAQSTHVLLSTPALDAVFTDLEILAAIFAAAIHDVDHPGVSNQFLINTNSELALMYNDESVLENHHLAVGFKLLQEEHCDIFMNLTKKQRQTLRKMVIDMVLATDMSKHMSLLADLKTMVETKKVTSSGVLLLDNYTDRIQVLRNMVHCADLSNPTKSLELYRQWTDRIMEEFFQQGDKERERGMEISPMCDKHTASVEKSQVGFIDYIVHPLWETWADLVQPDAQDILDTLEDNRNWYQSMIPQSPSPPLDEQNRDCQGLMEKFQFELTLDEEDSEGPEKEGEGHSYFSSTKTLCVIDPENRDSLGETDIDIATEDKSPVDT
The nature of series [18]: Selectivity index, ratio of IC50 for adenosine A1/A2a/A2b receptor (unknown origin) to IC50 for inhibition of PDE4 in PBMC (unknown origin) assessed as reduction in LPS-induced TNFalpha production. Also on record: species or system Homo sapiens.
The test system of series [19] is Rattus norvegicus. Description: Anti-inflammatory activity in Sprague-Dawley rat assessed as inhibition of LPS-induced neutrophilia at 1000 ug/kg, it administered as suspension with Penn-Century micro-sprayer aerosolizer dosed 1 hrs before LPS challenge and measured 5 hrs post dose. The series is classed as functional. Conditions: inhaled or nasal. The method in brief: as §2

The test system of series [20] is Rattus norvegicus. Put plainly: Anti-inflammatory activity in Sprague-Dawley rat assessed as inhibition of LPS-induced neutrophilia at 10 to 1000 ug/kg, it administered as suspension with Penn-Century micro-sprayer aerosolizer dosed 18 hrs before LPS challenge and measured 22 hrs post dose. Format: functional. Conditions: inhaled or nasal. In a few lines: as §2

Series [21] has as its system Rattus norvegicus. Put plainly: Anti-inflammatory activity in Sprague-Dawley rat assessed as inhibition of LPS-induced neutrophilia at 10 to 1000 ug/kg, it administered as dry powder with lactose carrier through Penn-Century insufflator dosed 1 hrs before LPS challenge and measured 5 hrs post dose. The series is classed as functional. The method in brief: as §1
Series [22] relates to Rattus norvegicus. Put plainly: Anti-inflammatory activity in Sprague-Dawley rat assessed as inhibition of LPS-induced neutrophilia at 6000 ug/kg, it administered as dry powder with lactose carrier through Penn-Century insufflator dosed 18 hrs before LPS challenge and measured 22 hrs post dose. Format: functional. In a few lines:
as §1

`CCn1nc(-c2cccc(-c3ccc(CC(=O)NCCN4CCCCC4)cc3)c2)cc(NC(=O)Nc2c(Cl)cncc2Cl)c1=O`: the half-maximal inhibitory concentration (IC50) (in general, the concentration that inhibits the measured activity by half) in series [1] is 0.52 nM; in [2] it was 374 nM; on Adenosine receptor A1 it was 31 nM; on Adenosine receptor A2a it was 105 nM; on Adenosine receptor A2b, 90 nM. The values for the inhibition in vivo at 0.01 mg/kg in the series on Rattus norvegicus [3] and in the series with Rattus norvegicus [7] were 42% and 48%, respectively. Moreover, the ED50 – broadly, the midpoint of the dose-response relation – in the series on Rattus norvegicus [4] came to 0.089 mg/kg. Also, the inhibition in vivo (commonly how much of the control response was suppressed) at 0.1 mg/kg in the series with Rattus norvegicus [5] was 48%; with Rattus norvegicus [8], 42%; with Rattus norvegicus [9], 39%. The inhibition in vivo at 0.3 mg/kg in the series on Rattus norvegicus [6] worked out at 47%.

Take `CCn1nc(-c2cccc(-c3cc(C(=O)NCCCN(C)C)cc(C(=O)OC)c3)c2)cc(NC(=O)Nc2c(Cl)cncc2Cl)c1=O`: the IC50 was 0.05 nM in series [1], 71 nM against Adenosine receptor A1, > 1000 nM at Adenosine receptor A2a and > 1000 nM on Adenosine receptor A2b. In the series on Rattus norvegicus [10], the inhibition in vivo at 0.1 mg/kg came to 64%. In addition, the inhibition in vivo at 0.3 mg/kg in the series on Rattus norvegicus [6] stood at 26%. Besides, in the series on Rattus norvegicus [11], the inhibition in vivo at 0.01 mg/kg was 52%. Moreover, the inhibition in vivo at 0.03 mg/kg in the series with Rattus norvegicus [12] came out at 30%.

For `CCn1nc(-c2cccc(-c3cccc(C(=O)NCCN(C)C)c3)c2)cc(NC(=O)Nc2c(Cl)cncc2Cl)c1=O`, the half-inhibitory concentration (IC50) in series [1] was 0.3 nM; in [2], 425 nM; against Adenosine receptor A1, 2 nM; on Adenosine receptor A2a, 28 nM; at Adenosine receptor A2b it was 77 nM. Besides, the “fold change (FC)” value in series [13] was determined as 3.2. Further, in the series with Rattus norvegicus [4], the 50% effective dose (ED50) came to 0.0035 mg/kg. In the series with Rattus norvegicus [10], the inhibition in vivo at 0.1 mg/kg came to 70%. For the same compound, the inhibition in vivo at 1 mg/kg came to 38% with Rattus norvegicus [14] and 8% in the series with Rattus norvegicus [15]. Besides, in the series on Rattus norvegicus [7], the inhibition in vivo at 0.01 mg/kg stood at 38%. For the same compound, in the series on Rattus norvegicus [16], the Activity entry is “Toxic”.

On to `CCn1nc(-c2cccc(-c3cc(C(=O)NC4CC4)cc(C(=O)NC4CCN(Cc5ccccc5)CC4)c3)c2)cc(NC(=O)Nc2c(Cl)cncc2Cl)c1=O`, for which the IC50 is 0.22 nM in series [17]; 0.29 nM in series [1]; > 1000 nM against Adenosine receptor A1; > 1000 nM against Adenosine receptor A2a; > 1000 nM against Adenosine receptor A2b. Also, the ED50 in the series on Rattus norvegicus [4] was determined as 0.029 mg/kg. Moreover, the inhibition in vivo at 0.1 mg/kg in the series on Rattus norvegicus [5] stood at 45%. Moreover, the inhibition in vivo at 0.3 mg/kg with Rattus norvegicus [6] stood at 60%. Further, the “Ratio IC50” value in [18] is >1000. The inhibition in vivo at 0.03 mg/kg with Rattus norvegicus [12] stood at 49%.

Regarding `O=C(Nc1c(Cl)cncc1Cl)c1ccc(OC(F)F)c(OCC2CC2)c1` [ROFLUMILAST], the IC50 was 4 nM in series [1]; 36 nM in [2]; > 1000 nM against Adenosine receptor A1; > 1000 nM at Adenosine receptor A2a; > 1000 nM against Adenosine receptor A2b. In addition, the ED50 in the series on Rattus norvegicus [4] is 0.126 mg/kg; with Rattus norvegicus [20], > 1 mg/kg; with Rattus norvegicus [21] it was 0.204 mg/kg. Also, the inhibition in vivo at 1 mg/kg was determined as 80% in the series with Rattus norvegicus [19] and 24% in the series on Rattus norvegicus [14]. Moreover, the inhibition in vivo at 6 mg/kg in the series with Rattus norvegicus [22] was 37%.

The values above are taken from ChEMBL document CHEMBL3862036, “Biphenyl Pyridazinone Derivatives as Inhaled PDE4 Inhibitors: Structural Biology and Structure-Activity Relationships” (J Med Chem, 2016).
